The source made the active and inactive calls. The calls are words filed in the database; no cut-off is given here.
Tests used:
[1] = biological target: Tyrosine-protein kinase receptor UFO (Homo sapiens) (UniProt P30530); assay: Binding affinity to wild-type human partial length AXL (R497 to Y821 residues) expressed in bacterial expression system assessed as residual binding level at 1 uM by Kinomescan method relative to control
Procedure, shortened: (§1)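 Single-concentration KINOMEscan (DiscoverX) binding screen at 1 μM against a panel of 468 purified kinases and mutants. The read-out is binding relative to control.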

[2] = biological target: Casein kinase I isoform gamma-2 (Homo sapiens) (UniProt P78368); assay: Binding affinity to wild-type human full length CSNK1G2 (M1 to K415 residues) expressed in bacterial expression system assessed as residual binding level at 1 uM by Kinomescan method relative to control
Procedure, shortened: (§2)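 Single-concentration (1 μM) competition-binding screen run by KINOMEscan against a panel of 468 purified kinases and mutants. The read-out is the relative binding activity of the test compound to each kinase.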

[3] = biological target: Serine/threonine-protein kinase DCLK2 (Homo sapiens) (UniProt Q8N568); assay: Binding affinity to wild-type human partial length DCAMKL2 (K273 to V664 residues) expressed in bacterial expression system assessed as residual binding level at 1 uM by Kinomescan method relative to control
[4] = biological target: Mitogen-activated protein kinase 15 (Homo sapiens) (UniProt Q8TD08); assay: Binding affinity to wild-type human partial length ERK8 (M1 to P437 residues) expressed in bacterial expression system assessed as residual binding level at 1 uM by Kinomescan method relative to control
[5] = biological target: Focal adhesion kinase 1 (Homo sapiens) (UniProt Q05397); assay: Binding affinity to wild-type human partial length FAK (D402 to R696 residues) expressed in bacterial expression system assessed as residual binding level at 1 uM by Kinomescan method relative to control
[6] = test system: Receptor-type tyrosine-protein kinase FLT3 (Homo sapiens), P36888 [D835H]; assay: Binding affinity to human partial length FLT3 D835H mutant (V592 to Y969 residues) expressed in bacterial expression system assessed as residual binding level at 1 uM by Kinomescan method relative to control
Procedure, shortened: (§3)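 Kinome-wide single-concentration binding screen (KINOMEscan) at 1 μM against a panel of 468 purified kinases and mutants. Read-out is relative binding of each kinase compared with control. Selectivity across the panel was summarised as an S(10) score.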

[7] = biological target: Inhibitor of nuclear factor kappa-B kinase subunit epsilon (Homo sapiens) (UniProt Q14164); assay: Binding affinity to wild-type human full length IKK-epsilon (M1 to V716 residues) expressed in mammalian expression system assessed as residual binding level at 1 uM by Kinomescan method relative to control; procedure, shortened: as §2
[8] = biological target: Mitogen-activated protein kinase 8 (Homo sapiens) (UniProt P45983); assay: Binding affinity to wild-type human full length JNK1 (M1 to Q384 residues) expressed in mammalian expression system assessed as residual binding level at 1 uM by Kinomescan method relative to control
Procedure, shortened: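 KINOMEscan competition binding against 468 purified kinases/mutants, test compound at 1 µM; residual binding relative to control.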

[9] = biological target: Tyrosine-protein kinase Mer (Homo sapiens) (UniProt Q12866); assay: Binding affinity to wild-type human partial length MERTK (R557 to L884 residues) expressed in bacterial expression system assessed as residual binding level at 1 uM by Kinomescan method relative to control
[10] = test system: Hepatocyte growth factor receptor (Homo sapiens), P08581 [M1250T]; assay: Binding affinity to human partial length MET M1250T mutant (D1010 to S1367 residues) expressed in bacterial expression system assessed as residual binding level at 1 uM by Kinomescan method relative to control; procedure, shortened: as §3
[11] = biological target: MAP kinase-interacting serine/threonine-protein kinase 1 (Homo sapiens) (UniProt Q9BUB5); assay: Binding affinity to wild-type human full length MKNK1 (M1 to L424 residues) expressed in mammalian expression system assessed as residual binding level at 1 uM by Kinomescan method relative to control; procedure, shortened: as §1
[12] = biological target: Serine/threonine-protein kinase NIM1 (Homo sapiens) (UniProt Q8IY84); assay: Binding affinity to wild-type human partial length NIM1 (Q44 to N355 residues) expressed in mammalian expression system assessed as residual binding level at 1 uM by Kinomescan method relative to control
[13] = biological target: Phosphatidylinositol 4,5-bisphosphate 3-kinase catalytic subunit alpha isoform (Homo sapiens) (UniProt P42336); assay: Binding affinity to wild-type human partial length PIK3CA (R108 to N1068 residues) expressed in mammalian expression system assessed as residual binding level at 1 uM by Kinomescan method relative to control
[14] = biological target: Phosphatidylinositol 4,5-bisphosphate 3-kinase catalytic subunit gamma isoform (Homo sapiens) (UniProt P48736); assay: Binding affinity to wild-type human partial length PIK3CG (S144 to A1102 residues) expressed in mammalian expression system assessed as residual binding level at 1 uM by Kinomescan method relative to control
[15] = biological target: Serine/threonine-protein kinase pim-2 (Homo sapiens) (UniProt Q9P1W9); assay: Binding affinity to wild-type human partial length PIM2 (M1 to E291 residues) expressed in bacterial expression system assessed as residual binding level at 1 uM by Kinomescan method relative to control
[16] = biological target: Serine/threonine-protein kinase PLK1 (Homo sapiens) (UniProt P53350); assay: Binding affinity to wild-type human partial length PLK1 (A33 to F325 residues) expressed in mammalian expression system assessed as residual binding level at 1 uM by Kinomescan method relative to control
[17] = biological target: Ribosomal protein S6 kinase alpha-4 (Homo sapiens) (UniProt O75676); assay: Binding affinity to wild-type human partial length C-terminal RPS6KA4 kinase domain 2 (M375 to T705 residues) expressed in mammalian expression system assessed as residual binding level at 1 uM by Kinomescan method relative to control
[18] = biological target: Ribosomal protein S6 kinase alpha-6 (Homo sapiens) (UniProt Q9UK32); assay: Binding affinity to wild-type human partial length N-terminal RSK4 kinase domain 1 (M1 to E397 residues) expressed in mammalian expression system assessed as residual binding level at 1 uM by Kinomescan method relative to control
[19] = biological target: SRSF protein kinase 2 (Homo sapiens) (UniProt P78362); assay: Binding affinity to wild-type human full length SRPK2 (M1 to S686 residues) expressed in bacterial expression system assessed as residual binding level at 1 uM by Kinomescan method relative to control; procedure, shortened: as §1
[20] = biological target: Tyrosine-protein kinase ZAP-70 (Homo sapiens) (UniProt P43403); assay: Binding affinity to wild-type human partial length ZAP70 (D20 to G299 residues) expressed in mammalian expression system assessed as residual binding level at 1 uM by Kinomescan method relative to control
[21] = test system: NCI-H1703; assay: Induction of apoptosis in human NCI-H1703 cells assessed as cleaved caspase3 expression level after 72 hrs in presence of PDGF-AA by Western blot analysis; assay type: functional, cell-based
Procedure, shortened: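 Cells exposed to compound or DMSO for the stated periods, then lysed and immunoblotted for PARP and caspase-3 cleavage, with β-actin as loading control. NCI-H1703 stimulation used PDGF AA at 100 ng/mL.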

Sequence of Tyrosine-protein kinase ZAP-70 (Homo sapiens) (P43403 whole entry, the tested form may be a part): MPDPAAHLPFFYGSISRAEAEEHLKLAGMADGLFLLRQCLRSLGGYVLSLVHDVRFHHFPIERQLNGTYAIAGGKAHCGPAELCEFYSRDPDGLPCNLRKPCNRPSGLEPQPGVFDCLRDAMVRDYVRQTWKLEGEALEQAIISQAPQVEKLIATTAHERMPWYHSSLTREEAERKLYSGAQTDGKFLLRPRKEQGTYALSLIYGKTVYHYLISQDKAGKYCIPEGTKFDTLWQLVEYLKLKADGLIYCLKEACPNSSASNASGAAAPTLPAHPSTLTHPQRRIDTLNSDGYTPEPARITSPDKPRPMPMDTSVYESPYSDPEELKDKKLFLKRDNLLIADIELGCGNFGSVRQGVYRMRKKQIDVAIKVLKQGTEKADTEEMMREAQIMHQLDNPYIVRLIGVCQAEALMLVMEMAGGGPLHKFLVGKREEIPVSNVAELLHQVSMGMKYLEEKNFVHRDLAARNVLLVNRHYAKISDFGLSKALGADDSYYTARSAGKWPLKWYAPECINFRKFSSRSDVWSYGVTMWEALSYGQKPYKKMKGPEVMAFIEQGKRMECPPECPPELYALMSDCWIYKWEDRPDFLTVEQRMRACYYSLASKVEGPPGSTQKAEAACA
Sequence of Serine/threonine-protein kinase DCLK2 (Homo sapiens) (Q8N568 whole entry, the tested form may be a part): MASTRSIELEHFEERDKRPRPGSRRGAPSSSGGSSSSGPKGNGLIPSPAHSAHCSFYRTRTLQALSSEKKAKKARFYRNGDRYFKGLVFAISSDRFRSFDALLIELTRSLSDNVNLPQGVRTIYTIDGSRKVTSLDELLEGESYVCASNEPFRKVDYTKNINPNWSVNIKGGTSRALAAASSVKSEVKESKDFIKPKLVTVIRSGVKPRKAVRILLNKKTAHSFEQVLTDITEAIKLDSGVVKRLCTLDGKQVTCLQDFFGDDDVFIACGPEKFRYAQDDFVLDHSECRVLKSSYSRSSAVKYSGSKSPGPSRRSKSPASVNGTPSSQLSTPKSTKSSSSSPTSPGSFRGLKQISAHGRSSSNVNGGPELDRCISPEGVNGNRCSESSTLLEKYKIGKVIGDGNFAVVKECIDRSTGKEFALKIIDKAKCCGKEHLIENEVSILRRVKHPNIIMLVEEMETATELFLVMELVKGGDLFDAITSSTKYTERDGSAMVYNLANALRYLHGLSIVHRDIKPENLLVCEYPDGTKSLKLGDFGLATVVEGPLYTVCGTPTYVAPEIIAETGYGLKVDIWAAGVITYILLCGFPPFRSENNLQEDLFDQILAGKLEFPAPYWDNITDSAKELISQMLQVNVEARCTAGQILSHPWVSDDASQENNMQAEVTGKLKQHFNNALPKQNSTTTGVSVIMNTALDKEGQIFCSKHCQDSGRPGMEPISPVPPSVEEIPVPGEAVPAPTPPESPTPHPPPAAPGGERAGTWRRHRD
Sequence of Serine/threonine-protein kinase NIM1 (Homo sapiens) (Q8IY84 whole entry, the tested form may be a part, canonical isoform): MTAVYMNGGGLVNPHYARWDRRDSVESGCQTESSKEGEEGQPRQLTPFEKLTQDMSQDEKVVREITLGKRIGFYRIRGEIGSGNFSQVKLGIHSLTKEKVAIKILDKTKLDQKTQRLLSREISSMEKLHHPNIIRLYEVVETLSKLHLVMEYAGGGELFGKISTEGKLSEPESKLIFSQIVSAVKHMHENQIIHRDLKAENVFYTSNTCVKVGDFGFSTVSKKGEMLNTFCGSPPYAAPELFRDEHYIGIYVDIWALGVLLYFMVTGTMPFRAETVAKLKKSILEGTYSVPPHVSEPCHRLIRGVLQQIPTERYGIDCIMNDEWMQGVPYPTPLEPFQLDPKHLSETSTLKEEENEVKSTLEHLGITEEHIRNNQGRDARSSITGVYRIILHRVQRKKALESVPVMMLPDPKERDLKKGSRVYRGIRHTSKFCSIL
Sequence of Mitogen-activated protein kinase 15 (Homo sapiens) (Q8TD08 whole entry, the tested form may be a part): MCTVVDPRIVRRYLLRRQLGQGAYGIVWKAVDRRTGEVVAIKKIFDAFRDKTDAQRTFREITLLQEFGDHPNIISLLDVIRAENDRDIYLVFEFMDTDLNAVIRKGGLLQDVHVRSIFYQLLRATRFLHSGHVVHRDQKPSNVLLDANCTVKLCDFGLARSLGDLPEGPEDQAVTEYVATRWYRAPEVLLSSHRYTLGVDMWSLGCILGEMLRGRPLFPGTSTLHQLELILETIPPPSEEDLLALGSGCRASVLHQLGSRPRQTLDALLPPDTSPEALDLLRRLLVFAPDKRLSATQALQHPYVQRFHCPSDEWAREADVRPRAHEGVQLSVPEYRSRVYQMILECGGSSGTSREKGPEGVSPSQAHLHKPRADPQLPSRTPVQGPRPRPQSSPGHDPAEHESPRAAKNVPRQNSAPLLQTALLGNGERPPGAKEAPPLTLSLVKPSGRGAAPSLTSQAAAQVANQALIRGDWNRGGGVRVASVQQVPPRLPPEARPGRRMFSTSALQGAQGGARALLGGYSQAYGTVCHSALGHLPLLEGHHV
Sequence of Serine/threonine-protein kinase pim-2 (Homo sapiens) (Q9P1W9 whole entry, looked up, the tested form may be a part): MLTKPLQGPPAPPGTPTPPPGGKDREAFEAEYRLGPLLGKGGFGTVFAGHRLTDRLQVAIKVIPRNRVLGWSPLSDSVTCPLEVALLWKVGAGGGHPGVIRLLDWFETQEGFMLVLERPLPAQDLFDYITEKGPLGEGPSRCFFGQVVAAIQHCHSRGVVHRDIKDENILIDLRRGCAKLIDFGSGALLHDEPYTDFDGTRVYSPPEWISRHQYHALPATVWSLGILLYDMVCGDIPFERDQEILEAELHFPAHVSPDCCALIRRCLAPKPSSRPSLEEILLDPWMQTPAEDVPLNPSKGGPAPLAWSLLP
Sequence of Focal adhesion kinase 1 (Homo sapiens) (Q05397 2-1052 limits assumed): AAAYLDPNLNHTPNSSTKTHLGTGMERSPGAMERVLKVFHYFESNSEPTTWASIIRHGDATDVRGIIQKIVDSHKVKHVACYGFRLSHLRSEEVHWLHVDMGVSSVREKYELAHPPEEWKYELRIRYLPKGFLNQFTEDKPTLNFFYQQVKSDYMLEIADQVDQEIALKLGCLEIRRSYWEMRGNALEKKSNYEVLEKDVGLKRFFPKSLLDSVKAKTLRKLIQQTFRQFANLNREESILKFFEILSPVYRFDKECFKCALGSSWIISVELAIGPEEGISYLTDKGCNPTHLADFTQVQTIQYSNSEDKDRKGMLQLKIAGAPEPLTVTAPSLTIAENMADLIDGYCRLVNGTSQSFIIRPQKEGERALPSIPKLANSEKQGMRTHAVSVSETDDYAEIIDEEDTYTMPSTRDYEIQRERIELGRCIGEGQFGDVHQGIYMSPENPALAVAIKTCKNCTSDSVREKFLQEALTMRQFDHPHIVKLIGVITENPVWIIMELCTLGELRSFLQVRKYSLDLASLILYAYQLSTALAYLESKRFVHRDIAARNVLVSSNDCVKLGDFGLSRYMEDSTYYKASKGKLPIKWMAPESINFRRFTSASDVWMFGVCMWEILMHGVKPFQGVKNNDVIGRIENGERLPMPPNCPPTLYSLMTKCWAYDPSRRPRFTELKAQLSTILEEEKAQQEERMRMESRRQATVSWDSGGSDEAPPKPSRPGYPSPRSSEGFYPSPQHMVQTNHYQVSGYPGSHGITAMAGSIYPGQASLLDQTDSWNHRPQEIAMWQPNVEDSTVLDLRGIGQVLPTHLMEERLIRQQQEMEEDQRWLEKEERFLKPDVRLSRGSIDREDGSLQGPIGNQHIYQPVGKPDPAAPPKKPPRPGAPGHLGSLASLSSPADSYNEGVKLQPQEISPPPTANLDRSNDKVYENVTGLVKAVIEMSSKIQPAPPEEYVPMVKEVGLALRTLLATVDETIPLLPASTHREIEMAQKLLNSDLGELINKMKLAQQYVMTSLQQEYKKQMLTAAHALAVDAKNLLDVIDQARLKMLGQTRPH
Sequence of Casein kinase I isoform gamma-2 (Homo sapiens) (P78368 whole entry, looked up, the tested form may be a part, canonical isoform): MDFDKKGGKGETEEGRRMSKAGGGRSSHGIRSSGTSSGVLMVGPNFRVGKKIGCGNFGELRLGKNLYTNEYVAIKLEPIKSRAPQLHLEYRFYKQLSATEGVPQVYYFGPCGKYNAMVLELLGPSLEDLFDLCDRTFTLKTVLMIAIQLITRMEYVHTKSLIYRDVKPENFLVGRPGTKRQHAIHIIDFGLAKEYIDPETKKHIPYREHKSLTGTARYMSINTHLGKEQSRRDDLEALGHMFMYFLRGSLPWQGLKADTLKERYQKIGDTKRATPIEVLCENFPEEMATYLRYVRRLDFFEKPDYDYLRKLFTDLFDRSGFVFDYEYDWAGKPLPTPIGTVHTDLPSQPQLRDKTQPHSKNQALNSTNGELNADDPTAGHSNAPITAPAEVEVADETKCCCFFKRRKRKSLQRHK
Sequence of Mitogen-activated protein kinase 8 (Homo sapiens) (P45983 whole entry, the tested form may be a part): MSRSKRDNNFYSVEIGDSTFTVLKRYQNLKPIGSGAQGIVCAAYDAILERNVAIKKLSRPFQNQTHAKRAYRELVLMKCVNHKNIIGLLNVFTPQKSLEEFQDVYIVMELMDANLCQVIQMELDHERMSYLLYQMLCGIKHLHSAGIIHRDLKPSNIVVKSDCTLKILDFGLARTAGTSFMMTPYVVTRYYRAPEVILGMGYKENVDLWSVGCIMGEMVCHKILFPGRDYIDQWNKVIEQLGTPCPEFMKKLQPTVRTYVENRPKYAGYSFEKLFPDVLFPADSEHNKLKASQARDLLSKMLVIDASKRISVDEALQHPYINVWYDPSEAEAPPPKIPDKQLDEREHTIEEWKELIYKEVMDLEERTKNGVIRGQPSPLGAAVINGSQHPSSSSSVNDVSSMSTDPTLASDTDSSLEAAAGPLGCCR

Compound: Cc1ccc(NC(=O)c2ccc(CN(CCN(C)C)C(=O)c3cccnc3)cc2)cc1Nc1nccc(-c2cccnc2)n1
- Activity [1]: 95%
- Activity [2]: 99%
- Activity [3]: 96%
- Activity [4]: 71%
- Activity [5]: 90%
- Activity [6]: 100%
- Activity [7]: 100%
- Activity [8]: 36%
- Activity [9]: 100%
- Activity [10]: 86%
- Activity [11]: 100%
- Activity [12]: 100%
- Activity [13]: 100%
- Activity [14]: 99%
- Activity [15]: 93%
- Activity [16]: 100%
- Activity [17]: 100%
- Activity [18]: 100%
- Activity [19]: 86%
- Activity [20]: 100%
- Activity [21]: Active
